Our source for the ΔTm and IC50 values is ChEMBL document CHEMBL1138229, “Novel cyano- and amidino-substituted derivatives of styryl-2-benzimidazoles and benzimidazo[1,2-a]quinolines. Synthesis, photochemical synthesis, DNA binding, and antitumor evaluation, part 3” (J Med Chem, 2007).

Broadly, the ΔTm is the change in melting temperature against a reference sample. As usually defined, the IC50 is the concentration at which inhibition is half-maximal.

In one assay the test system is DNA. In words: Binding affinity to calf thymus DNA by thermal melting temperature assay. The format is nucleic-acid assay. To be noted: Bos taurus. Put shortly: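 ct-DNA (as phosphate concentration) in sodium cacodylate buffer pH 7.0, I = 0.05 mol dm-3. Compound/polynucleotide ratio r = 0.3. Absorbance at 260 nm followed against temperature, ligand absorbance subtracted. Tm taken as transition midpoint by first derivative or tangent method. ΔTm = Tm(complex) − Tm(free DNA), averaged over at least two runs, error ±0.5 °C.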

Assay [1] is described as follows: Antiproliferative activity against human […] fibroblast after 72 hrs by MTT assay. Format: functional. In outline: (§1)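 Cells from ATCC grown as monolayers in DMEM with 10% FBS, 2 mM L-glutamine, penicillin/streptomycin, 5% CO2, 37 °C. Seeded on day 0 at 1 × 10^4/mL (2 × 10^4/mL for MCF-7). Five 10-fold dilutions (10^-8 to 10^-4 mol/L) added, then 72 h exposure. MTT read at 570 nm; percent growth vs time-zero and untreated controls. IC50 by linear regression; quadruplicates, three experiments.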
(In general: Tetrazolium dyes change colour on reduction, which living cells bring about.)

A further assay deals with HEp-2. In words: Antitumor activity against human Hep2 cells after 72 hrs by MTT assay. Format: functional, cell-based. To be noted: HEp-2, 72 h. In outline: as §1
A further assay has as its system SW-620. As to the kind of experiment: Antitumor activity against human SW620 cells after 72 hrs by MTT assay. The format is functional, cell-based. To be noted: SW-620, 72 h. Put shortly: as §1
A further assay has as its system HeLa. In words: Antitumor activity against human HeLa cells after 72 hrs by MTT assay. Format: functional, cell-based. Put shortly: as §1
A further assay deals with MCF7. In words: Antitumor activity against human MCF7 cells after 72 hrs by MTT assay. The format is functional, cell-based. To be noted: MCF7, 72 h. Put shortly: as §1
Another assay has as its system MIA PaCa-2. In words: Antitumor activity against human MiaPaCa2 cells after 72 hrs by MTT assay. To be noted: MIA PaCa-2, 72 h. Format: functional, cell-based. In outline: as §1
For the next assay, the system named is NCI-H460. As to the kind of experiment: Antitumor activity against human H460 cells after 72 hrs by MTT assay. To be noted: NCI-H460, 72 h. Format: functional, cell-based. In outline:
as §1

Each structure is given as a SMILES string.

For `N=C(N)c1ccc2nc(/C=C/c3ccccc3)[nH]c2c1`, the ΔTm in the assay on DNA is 0.7 °C. The IC50 was over 100 µM in assay [1]; 11 µM in the assay with HEp-2; 15 µM in the assay with SW-620; 2 µM in the assay with HeLa; 29 µM in the assay with MCF7; over 100 µM in the assay with MIA PaCa-2.
For `N=C(NN1CCOCC1)c1ccc2ccc3nc4ccccc4n3c2c1`, the ΔTm in the assay on DNA stood at 3.2 °C. The IC50 in assay [1] amounted to 17.7 µM; in the assay on HEp-2, 4.7 µM; in the assay on SW-620, 1.9 µM; with HeLa it was 7 µM; in the assay with MCF7 it was 6.7 µM; in the assay with MIA PaCa-2, 10 µM.
In the case of `N=C(NN1CCOCC1)c1ccc2nc(/C=C/c3ccccc3)[nH]c2c1`, the ΔTm in the assay with DNA turned out to be 0.1 °C. The IC50 in assay [1] worked out at 20 µM; with HEp-2 it was 13 µM; in the assay on SW-620, 12 µM; in the assay on HeLa, 6 µM; in the assay with MCF7 it was 14 µM; in the assay with MIA PaCa-2, 16 µM.
As to `N=C(N)c1ccc2ccc3nc4ccccc4n3c2c1`, in the assay on DNA, the ΔTm was found to be 5.2 °C. Also, the IC50 in assay [1] is 6.7 µM; with HEp-2, 4 µM; in the assay on SW-620, 2.9 µM; with HeLa, 4.9 µM; with MCF7 it was 4 µM; in the assay with MIA PaCa-2, 4.5 µM.
As to `CC(C)NC(=N)c1ccc2nc(/C=C\c3ccccc3Cl)[nH]c2c1`, the IC50 was over 100 µM in assay [1]; 30 µM in the assay on HEp-2; 29 µM in the assay with SW-620; 19 µM with HeLa; 35 µM with MCF7; 28 µM in the assay with MIA PaCa-2.
As to `N#Cc1ccc2nc(/C=C/c3ccccc3)[nH]c2c1`, the IC50 was 14 µM in assay [1]; 2.5 µM with SW-620; 2 µM in the assay on HeLa; 4 µM in the assay on MCF7; 4 µM with MIA PaCa-2; 3 µM with NCI-H460.
Take `C(=C\c1nc2ccc(C3=NCCN3)cc2[nH]1)/c1ccccc1`: the ΔTm with DNA was 1.4 °C. In addition, the IC50 in assay [1] is 21 µM; in the assay on HEp-2, 16 µM; in the assay with SW-620 it was 16 µM; in the assay with HeLa it was 4 µM; with MCF7, 7 µM; in the assay with MIA PaCa-2, 19 µM.
As to `CC(C)NC(=N)c1ccc2nc3ccc4ccccc4n3c2c1`, in the assay on DNA, the ΔTm was determined as 3.7 °C. Moreover, the IC50 in assay [1] was 10 µM; in the assay with HEp-2 it was 4 µM; in the assay on SW-620, 3 µM; with HeLa, 4 µM; in the assay with MCF7, 4 µM; in the assay with MIA PaCa-2 it was 3 µM.
With `c1ccc2c(c1)nc1ccc3ccc(C4=NCCN4)cc3n12`, the ΔTm with DNA was 3.6 °C. Besides, the IC50 was 7.8 µM in assay [1]; 2.4 µM with HEp-2; 1.4 µM in the assay on SW-620; 7 µM in the assay on HeLa; 5.3 µM with MCF7; 5.6 µM with MIA PaCa-2.
As to `N#Cc1ccc(/C=C/c2nc3ccccc3[nH]2)cc1`, the IC50 amounted to 23 µM in the assay with SW-620; 19 µM in the assay with HeLa; 14 µM with MCF7; 36 µM in the assay on MIA PaCa-2; 20 µM in the assay with NCI-H460.
Take `CC(C)NC(=N)c1ccc2nc(/C=C\c3ccccc3)[nH]c2c1`: in the assay on DNA, the ΔTm worked out at 1.2 °C. In addition, the IC50 was over 100 µM in assay [1]; 81 µM with HEp-2; 70 µM in the assay with SW-620; 23 µM in the assay on HeLa; 33 µM in the assay on MCF7; 84 µM with MIA PaCa-2.
For the compound `N#Cc1ccc2c(c1)nc1ccc3ccccc3n12`, the IC50 in assay [1] was determined as 5 µM; in the assay with SW-620 it was 2 µM; in the assay on HeLa, 4 µM; in the assay with MCF7, 21 µM; in the assay on MIA PaCa-2, 7 µM; with NCI-H460, 7 µM.
Turning to `CC(C)NC(=N)c1ccc2ccc3nc4ccccc4n3c2c1`, in the assay with DNA, the ΔTm was 5 °C. Further, the IC50 in assay [1] was found to be 2.7 µM; with HEp-2, 1.6 µM; in the assay with SW-620, 1.6 µM; with HeLa, 1.7 µM; with MCF7, 2.2 µM; in the assay on MIA PaCa-2, 8.1 µM.
Take `N#Cc1ccc2nc3ccc4ccccc4n3c2c1`: the IC50 in assay [1] came to 14 µM; with SW-620 it was 8 µM; in the assay on HeLa, 0.05 µM; with MCF7, 18 µM; in the assay with MIA PaCa-2, 15 µM; in the assay on NCI-H460, 13 µM.
`N=C(NN1CCOCC1)c1ccc2nc(/C=C\c3ccccc3Cl)[nH]c2c1`: the IC50 in assay [1] came out at 21 µM; in the assay on HEp-2, 9 µM; in the assay on SW-620, 15 µM; with HeLa, 7 µM; in the assay with MCF7 it was 14 µM; in the assay on MIA PaCa-2, 15 µM.
With `Clc1ccccc1/C=C/c1nc2ccc(C3=NCCN3)cc2[nH]1`, the IC50 was found to be 42 µM in assay [1]; 16 µM with HEp-2; 14 µM in the assay on SW-620; 4 µM in the assay with HeLa; 5 µM in the assay on MCF7; 17 µM in the assay on MIA PaCa-2.
For the compound `N=C(NN1CCOCC1)c1ccc2nc(/C=C\c3ccccc3)[nH]c2c1`, the ΔTm in the assay on DNA is 1.3 °C. Moreover, the IC50 in assay [1] stood at 22 µM; in the assay on HEp-2, 61 µM; in the assay on SW-620 it was 22 µM; in the assay on HeLa, 13 µM; in the assay on MCF7, 25 µM; with MIA PaCa-2, 47 µM.
On to `N=C(N)c1ccc2nc3ccc4ccccc4n3c2c1`, for which the ΔTm in the assay with DNA was 3.6 °C. Moreover, the IC50 amounted to 74 µM in assay [1]; 13 µM in the assay with HEp-2; 17 µM with SW-620; 5 µM with HeLa; 9 µM in the assay on MCF7; 13 µM with MIA PaCa-2.
`N=C(N)c1ccc2nc(/C=C\c3ccccc3Cl)[nH]c2c1`: the IC50 in assay [1] is over 100 µM; with HEp-2, 29 µM; in the assay on SW-620 it was over 100 µM; in the assay with HeLa it was 20 µM; in the assay with MCF7, 38 µM; in the assay on MIA PaCa-2, 85 µM.
Consider `CC(C)NC(=N)c1ccc2nc(/C=C/c3ccccc3)[nH]c2c1`, for which the ΔTm in the assay with DNA came out at 1.1 °C. For the same compound, the IC50 is over 100 µM in assay [1]; at least 100 µM with HEp-2; over 100 µM in the assay with SW-620; 11 µM in the assay on HeLa; 9 µM in the assay on MCF7; over 100 µM in the assay on MIA PaCa-2.
As to `Clc1ccccc1/C=C\c1nc2ccc(C3=NCCN3)cc2[nH]1`, the IC50 is over 100 µM in assay [1]; at least 100 µM in the assay with HEp-2; 46 µM with SW-620; 11 µM in the assay on HeLa; 23 µM in the assay with MCF7; 62 µM with MIA PaCa-2.
Take `c1ccc2c(c1)ccc1nc3ccccc3n12`: the IC50 in assay [1] came out at 14 µM; in the assay on HEp-2, 15 µM; with SW-620, 23 µM; in the assay with HeLa, 12 µM; in the assay with MCF7, 16 µM; in the assay with MIA PaCa-2 it was 18 µM.
For the compound `N=C(N)c1ccc2nc(/C=C\c3ccccc3)[nH]c2c1`, in the assay with DNA, the shift in melting temperature (ΔTm) is -0.5 °C. Also, the IC50 was over 100 µM in assay [1]; at least 100 µM in the assay on HEp-2; 78 µM in the assay on SW-620; 5.4 µM in the assay with HeLa; 36 µM in the assay on MCF7; over 100 µM in the assay on MIA PaCa-2.
On to `N=C(N)c1ccc2nc(/C=C/c3ccccc3Cl)[nH]c2c1`, for which the IC50 is over 100 µM in assay [1]; 23 µM in the assay on HEp-2; over 100 µM in the assay with SW-620; 7.5 µM in the assay on HeLa; 22 µM in the assay with MCF7; over 100 µM in the assay on MIA PaCa-2.
For `N=C(NN1CCOCC1)c1ccc2nc(/C=C/c3ccccc3Cl)[nH]c2c1`, the half-maximal inhibitory concentration (IC50) turned out to be 7 µM in assay [1]; 10 µM with HEp-2; 4 µM with SW-620; 3 µM in the assay with HeLa; 4 µM in the assay with MCF7; 5 µM in the assay with MIA PaCa-2.
As for `CC(C)NC(=N)c1ccc2nc(/C=C/c3ccccc3Cl)[nH]c2c1`, the IC50 was over 100 µM in assay [1]; 70 µM with HEp-2; 66 µM in the assay on SW-620; 10 µM with HeLa; 16 µM in the assay on MCF7; 48 µM with MIA PaCa-2.
With `COc1cc([C@@H]2c3cc4c(cc3[C@@H](O[C@@H]3O[C@@H]5CO[C@@H](C)O[C@H]5[C@H](O)[C@H]3O)[C@H]3COC(=O)[C@H]23)OCO4)cc(OC)c1O` [ETOPOSIDE], the IC50 in the assay with SW-620 is 20 µM; in the assay with HeLa, 3 µM; in the assay with MCF7, 50 µM; in the assay on MIA PaCa-2 it was 15 µM.
Turning to `COc1cccc2c1C(=O)c1c(O)c3c(c(O)c1C2=O)C[C@@](O)(C(=O)CO)C[C@@H]3O[C@H]1C[C@H](N)[C@H](O)[C@H](C)O1` [DOXORUBICIN], the IC50 in the assay on HEp-2 came to 0.04 µM; in the assay with SW-620, 0.02 µM; with HeLa it was 0.04 µM; in the assay with MCF7, 0.04 µM; with MIA PaCa-2, 0.02 µM.
